In ChEMBL document CHEMBL4406825, “Design, synthesis and preliminary bioactivity evaluations of 8-hydroxyquinoline derivatives as matrix metalloproteinase (MMP) inhibitors” (Eur J Med Chem, 2019):
pIC50: −log10 of the molar value. Activity calls are given as the source filed them. The calls are words filed in the database; no cut-off is given here.

Key:
[1] = target: T1, 72 kDa type IV collagenase (Homo sapiens, UniProt P08253); experiment: Inhibition of recombinant human MMP2 at 10 uM using thiopeptide as substrate preincubated for 30 mins followed by substrate addition and measured every min for 20 mins by colorimetric assay relative to control
Summary of the method: (§1)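 Colorimetric kit assay: human recombinant enzyme plus inhibitor in assay buffer for 30 min at 37 °C, then chromogenic MMP substrate added; A412 recorded each minute over 20 min. Enzyme-free blanks and inhibitor-free controls included.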
Target sequence in this assay (P08253 110-660 limits assumed): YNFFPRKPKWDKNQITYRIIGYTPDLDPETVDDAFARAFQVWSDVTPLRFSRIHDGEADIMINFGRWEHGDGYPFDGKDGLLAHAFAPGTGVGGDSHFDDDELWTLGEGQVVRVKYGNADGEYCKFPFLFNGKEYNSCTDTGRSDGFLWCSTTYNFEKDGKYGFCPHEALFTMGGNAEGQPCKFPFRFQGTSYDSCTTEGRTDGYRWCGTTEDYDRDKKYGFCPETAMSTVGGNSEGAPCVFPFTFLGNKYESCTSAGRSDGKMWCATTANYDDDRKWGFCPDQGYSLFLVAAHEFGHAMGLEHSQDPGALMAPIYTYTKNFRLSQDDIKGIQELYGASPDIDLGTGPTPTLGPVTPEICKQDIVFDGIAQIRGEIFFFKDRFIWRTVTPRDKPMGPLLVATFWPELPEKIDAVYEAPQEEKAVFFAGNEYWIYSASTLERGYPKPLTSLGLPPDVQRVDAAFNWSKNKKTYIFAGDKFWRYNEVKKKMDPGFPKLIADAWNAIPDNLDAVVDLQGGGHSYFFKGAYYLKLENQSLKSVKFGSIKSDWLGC

[2] = target: T2, Matrix metalloproteinase-9 (Homo sapiens, UniProt P14780); experiment: Inhibition of recombinant human MMP9 at 10 uM using thiopeptide as substrate preincubated for 30 mins followed by substrate addition and measured every min for 20 mins by colorimetric assay relative to control; summary of the method: as §1
T2 sequence (P14780 whole entry): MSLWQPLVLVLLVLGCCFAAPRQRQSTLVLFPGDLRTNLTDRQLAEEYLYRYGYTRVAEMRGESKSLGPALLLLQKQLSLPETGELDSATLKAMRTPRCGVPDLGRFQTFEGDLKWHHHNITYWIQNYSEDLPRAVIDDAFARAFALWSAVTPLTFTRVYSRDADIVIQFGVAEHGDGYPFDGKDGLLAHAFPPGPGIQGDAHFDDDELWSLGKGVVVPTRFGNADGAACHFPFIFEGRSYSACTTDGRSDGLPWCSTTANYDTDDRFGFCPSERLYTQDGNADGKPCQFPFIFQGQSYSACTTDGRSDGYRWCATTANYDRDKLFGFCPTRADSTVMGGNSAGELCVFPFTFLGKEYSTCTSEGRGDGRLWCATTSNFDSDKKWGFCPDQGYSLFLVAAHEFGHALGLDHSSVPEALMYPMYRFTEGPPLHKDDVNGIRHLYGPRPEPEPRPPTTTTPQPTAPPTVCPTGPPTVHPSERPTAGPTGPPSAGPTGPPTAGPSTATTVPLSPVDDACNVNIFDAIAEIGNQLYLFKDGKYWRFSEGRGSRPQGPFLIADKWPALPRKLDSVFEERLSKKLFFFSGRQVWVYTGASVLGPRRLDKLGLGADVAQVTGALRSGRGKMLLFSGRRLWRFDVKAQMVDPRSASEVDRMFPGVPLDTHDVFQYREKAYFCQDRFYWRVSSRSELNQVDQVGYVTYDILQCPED

[3] = target: T1, 72 kDa type IV collagenase; experiment: Inhibition of recombinant human MMP2 using thiopeptide as substrate preincubated for 30 mins followed by substrate addition and measured every mins for 20 min by colorimetric assay
Target sequence in this assay (P08253 whole entry): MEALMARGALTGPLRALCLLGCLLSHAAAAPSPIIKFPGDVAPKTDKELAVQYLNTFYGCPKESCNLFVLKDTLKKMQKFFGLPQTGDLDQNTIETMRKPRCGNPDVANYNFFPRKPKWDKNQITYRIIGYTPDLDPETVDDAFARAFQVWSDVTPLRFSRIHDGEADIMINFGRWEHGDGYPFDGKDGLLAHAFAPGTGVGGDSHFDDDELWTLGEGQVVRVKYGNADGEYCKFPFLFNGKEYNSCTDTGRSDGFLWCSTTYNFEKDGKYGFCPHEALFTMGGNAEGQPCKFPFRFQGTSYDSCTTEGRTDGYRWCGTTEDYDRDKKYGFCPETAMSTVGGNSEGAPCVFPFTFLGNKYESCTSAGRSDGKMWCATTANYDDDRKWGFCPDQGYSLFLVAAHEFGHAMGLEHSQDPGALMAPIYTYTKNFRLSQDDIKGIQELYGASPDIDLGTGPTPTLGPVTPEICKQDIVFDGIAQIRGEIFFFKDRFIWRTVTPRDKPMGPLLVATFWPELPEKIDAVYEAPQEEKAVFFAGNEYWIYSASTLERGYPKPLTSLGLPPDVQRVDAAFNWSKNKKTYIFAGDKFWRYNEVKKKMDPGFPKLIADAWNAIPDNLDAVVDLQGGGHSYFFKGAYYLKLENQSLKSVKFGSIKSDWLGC

[4] = target: T2, Matrix metalloproteinase-9; experiment: Inhibition of recombinant human MMP9 using thiopeptide as substrate preincubated for 30 mins followed by substrate addition and measured every min for 20 mins by colorimetric assay
HL-60 = experiment: Antiproliferative activity against human HL60 cells assessed as reduction in cell viability incubated for 48 hrs by MTT assay; type: functional, cell-based; settings: HL-60, 48 h
Summary of the method: (§2)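 Cells grown in RPMI1640 with 10% FBS at 37°C, 5% CO2; seeded at 4000-5000 cells/well for 8 h, then exposed to a range of compound concentrations for 48 h. MTT added for 4 h, formazan dissolved in DMSO, absorbance at 570 nm; IC50 calculated from inhibition ratios.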

K562 = experiment: Antiproliferative activity against human K562 cells assessed as reduction in cell viability incubated for 48 hrs by MTT assay; type: functional, cell-based; settings: K562, 48 h; summary of the method: as §2
KG-1 = experiment: Antiproliferative activity against human KG1 cells assessed as reduction in cell viability incubated for 48 hrs by MTT assay; type: functional, cell-based; settings: KG-1, 48 h; summary of the method: as §2
A549 [5] = experiment: Antiproliferative activity against human A549 cells assessed as reduction in cell viability incubated for 48 hrs by MTT assay; type: functional, cell-based; settings: A549, 48 h; summary of the method: as §2
PC-3 = experiment: Antiproliferative activity against human PC3 cells assessed as reduction in cell viability incubated for 48 hrs by MTT assay; type: functional, cell-based; settings: PC-3, 48 h; summary of the method: as §2
MCF7 = experiment: Antiproliferative activity against human MCF7 cells assessed as reduction in cell viability incubated for 48 hrs by MTT assay; type: functional, cell-based; settings: MCF7, 48 h; summary of the method: as §2
HUVEC [6] = experiment: Cytotoxicity against HUVEC assessed as reduction in cell viability incubated for 48 hrs by MTT assay; type: cell-based; settings: Homo sapiens; summary of the method: as §2
A549 [7] = experiment: Inhibition of cell invasion in human A549 cells incubated for 24 hrs by crystal violet staining based matrigel migration assay; type: functional
Summary of the method: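 As the migration setup but membrane precoated with matrigel (1:10 diluted) for 2 h at 37°C: A549 pretreated 24 h at 1, 5, 10 µM, 30,000 cells in serum-free medium above, 10% FBS below, 24 h, then fixing, 0.1% crystal violet staining and counting. Three repeats, mean ± SEM.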

HUVEC [8] = experiment: Antiangiogenic activity in HUVEC assessed as inhibition of tuber formation at 10 uM incubated for 24 hrs by matrigel-based inverted microscopy; type: functional, cell-based; settings: Homo sapiens
Summary of the method: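 HUVEC treated with compound for 24 h in serum-free RPMI1640, harvested and layered onto undiluted matrigel polymerized 2 h at 37°C; after 6 h cell organization examined by inverted microscope, with mesh number counted as the angiogenesis read-out. Tested at 10 µM.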

A549 [9] = experiment: Induction of apoptosis in human A549 cells assessed as viable cells at 1 uM incubated for 48 hrs by annexin V FITC and propidium iodide based flow cytometry (reference value: 94.7 %); type: functional; settings: A549, 48 h, read-out: Activity
Summary of the method: (§3)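 A549 cells (1×10^5 cells/mL) treated 48 h at 0, 1, 5 or 10 µM; harvested, washed in cold PBS, resuspended in binding buffer with annexin V-FITC and PI, 15 min at room temperature in the dark, then analysed by flow cytometry.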

A549 [10] = experiment: Induction of apoptosis in human A549 cells assessed as early apoptotic cells at 1 uM incubated for 48 hrs by annexin V FITC and propidium iodide based flow cytometry (reference value: 2.15 %); type: functional; summary of the method: as §3
A549 [11] = experiment: Induction of apoptosis in human A549 cells assessed as late apoptotic cells at 1 uM incubated for 48 hrs by annexin V FITC and propidium iodide based flow cytometry (reference value: 3.11 %); type: functional; summary of the method: as §3
A549 [12] = experiment: Induction of apoptosis in human A549 cells assessed as necrotic cells at 1 uM incubated for 48 hrs by annexin V FITC and propidium iodide based flow cytometry (reference value: 0.02 %); type: functional; summary of the method: as §3
A549 [13] = experiment: Induction of apoptosis in human A549 cells assessed as viable cells at 5 uM incubated for 48 hrs by annexin V FITC and propidium iodide based flow cytometry (reference value: 94.7 %); type: functional; settings: A549, 48 h, read-out: Activity; summary of the method: as §3
A549 [14] = experiment: Induction of apoptosis in human A549 cells assessed as early apoptotic cells at 5 uM incubated for 48 hrs by annexin V FITC and propidium iodide based flow cytometry (reference value: 2.15 %); type: functional; summary of the method: as §3
A549 [15] = experiment: Induction of apoptosis in human A549 cells assessed as late apoptotic cells at 5 uM incubated for 48 hrs by annexin V FITC and propidium iodide based flow cytometry (reference value: 3.11 %); type: functional; summary of the method: as §3
A549 [16] = experiment: Induction of apoptosis in human A549 cells assessed as necrotic cells at 5 uM incubated for 48 hrs by annexin V FITC and propidium iodide based flow cytometry (reference value: 0.02 %); type: functional; summary of the method: as §3
A549 [17] = experiment: Induction of apoptosis in human A549 cells assessed as viable cells at 10 uM incubated for 48 hrs by annexin V FITC and propidium iodide based flow cytometry (reference value: 94.7 %); type: functional; settings: A549, 48 h, read-out: Activity; summary of the method: as §3
A549 [18] = experiment: Induction of apoptosis in human A549 cells assessed as early apoptotic cells at 10 uM incubated for 48 hrs by annexin V FITC and propidium iodide based flow cytometry (reference value: 2.15 %); type: functional; summary of the method: as §3
A549 [19] = experiment: Induction of apoptosis in human A549 cells assessed as late apoptotic cells at 10 uM incubated for 48 hrs by annexin V FITC and propidium iodide based flow cytometry (reference value: 3.11 %); type: functional; summary of the method: as §3
A549 [20] = experiment: Induction of apoptosis in human A549 cells assessed as necrotic cells at 10 uM incubated for 48 hrs by annexin V FITC and propidium iodide based flow cytometry (reference value: 0.02 %); type: functional; summary of the method: as §3
A549 [21] = experiment: Down regulation of MMP2 expression in human A549 cells incubated for 24 hrs by Western blot analysis; type: functional, cell-based
Summary of the method: (§4)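 A549 cells treated 24 h at 1, 5 and 10 µM; lysates run on SDS-PAGE, transferred to PVDF, blocked in 10% dry milk/TBST, probed with rabbit anti-MMP-2, anti-MMP-9 or anti-GAPDH, then secondary antibodies and imaged.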

A549 [22] = experiment: Down regulation of MMP9 expression in human A549 cells incubated for 24 hrs by Western blot analysis; type: functional, cell-based; summary of the method: as §4
[23] = target: T1, 72 kDa type IV collagenase; experiment: Inhibition of MMP2 in human A549 cells assessed as decrease in gelatin digestion incubated for 24 hrs by coomassie brilliant blue staining-based zymographic assay; type: cell-based
Summary of the method: (§5)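 A549 cells treated 24 h at 1, 5, 10 µM; culture supernatants electrophoresed on gelatin-containing SDS-PAGE, gels washed three times in 0.25% triton, then incubated 48 h at 37°C in 50 mM Tris-HCl pH 7.5 with 0.15 M NaCl, 5 mM CaCl2, 0.05% NaN3 to reveal gelatinolytic activity.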
Target sequence in this assay (P08253 110-660 limits assumed): as the sequence (P08253 110-660 limits assumed) above

[24] = target: T2, Matrix metalloproteinase-9; experiment: Inhibition of MMP9 in human A549 cells assessed as decrease in gelatin digestion incubated for 24 hrs by coomassie brilliant blue staining-based zymographic assay; type: cell-based; summary of the method: as §5
A549 [25] = experiment: Inhibition of cell migration in human A549 cells at 1 to 10 uM incubated for 24 hrs by crystal violet staining based transwell migration assay; type: functional
Summary of the method: (§6)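 A549 cells pretreated 24 h with compound (1, 5, 10 µM), harvested into serum-free RPMI1640; 30,000 cells placed in upper transwell chamber, lower chamber RPMI1640 + 10% FBS as chemoattractant. Migration 24 h at 37°C, 5% CO2; cells fixed MeOH/acetic acid (3:1), upper side wiped, underside stained 0.1% crystal violet and counted. Three repeats, mean ± SEM.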

A549 [26] = experiment: Inhibition of cell migration in human A549 cells incubated for 24 hrs by crystal violet staining based transwell migration assay; type: functional; summary of the method: as §6
[27] = target: T2, Matrix metalloproteinase-9; experiment: Inhibition of recombinant human MMP9 at 25 uM using thiopeptide as substrate preincubated for 30 mins followed by substrate addition and measured every min for 20 mins by colorimetric assay relative to control
[28] = target: T2, Matrix metalloproteinase-9; experiment: Inhibition of recombinant human MMP9 at 50 uM using thiopeptide as substrate preincubated for 30 mins followed by substrate addition and measured every min for 20 mins by colorimetric assay relative to control
[29] = target: MMP-2/MMP-9 (Homo sapiens) (UniProt P08253+P14780); experiment: Selectivity ratio of IC50 for inhibition of recombinant human MMP9 to IC50 for inhibition of recombinant human MMP2

SMILES | inhibition [1] [%] | inhibition [2] [%] | pIC50 [3] | pIC50 [4] | pIC50 (HL-60) | pIC50 (K562) | pIC50 (KG-1) | pIC50 (A549 [5]) | pIC50 (PC-3) | pIC50 (MCF7) | pIC50 (HUVEC [6]) | inhibition (HUVEC [8]) | viability at 1 µM (A549 [9]) [%] | Activity (A549 [10]) [%] | Activity (A549 [11]) [%] | Activity (A549 [12]) [%] | viability at 5 µM (A549 [13]) [%] | Activity (A549 [14]) [%] | Activity (A549 [15]) [%] | Activity (A549 [16]) [%] | other results
Cc1[nH]c2ccccc2c1CCNC(=O)CCCNCc1cc(Cl)c2cccnc2c1O | 68.8 | 100 | 6.09 | 5.89 | 5.40 | 5.74 | 6.16 | 5.19 | 4.66 | 5.11 | < 4.30 | Active | 74.9 | 16 | 9.15 | 0 | 64.4 | 29.4 | 6.17 | 0.027 | inhibition (A549 [7]): Dose-dependent effect; viability at 10 µM (A549 [17]): 62.5%; Activity (A549 [18]): 32.5%; Activity (A549 [19]): 4.97%; Activity (A549 [20]): 0.46%; Activity (A549 [21]): Dose-dependent effect; Activity (A549 [22]): Dose-dependent effect; inhibition [23]: Dose-dependent effect; inhibition [24]: Dose-dependent effect; inhibition (A549 [25]): Active
O=C(CCCCCNCc1cc(Cl)c2cccnc2c1O)Nc1ccccc1 | 100 | 100 | 6.15 | 6.18 | 5.74 | 5.64 | 5.64 | 4.96 | 5.08 | 5.34 | < 4.30 | Active | 75.8 | 16.4 | 7.81 | 0.031 | 73.1 | 17.1 | 9.75 | 0.029 | inhibition (A549 [26]): Dose-dependent effect; inhibition (A549 [7]): Dose-dependent effect; viability at 10 µM (A549 [17]): 72.3%; Activity (A549 [18]): 21%; Activity (A549 [19]): 6.54%; Activity (A549 [20]): 0.14%; Activity (A549 [21]): Dose-dependent effect; Activity (A549 [22]): Dose-dependent effect; inhibition [23]: Dose-dependent effect; inhibition [24]: Dose-dependent effect
CN(CCCCCC(=O)Nc1ccc(O)c2ncccc12)c1ccccc1 | 59.5 | 35.3 | 5.21 | < 5.00 | – | – | – | – | – | – | – | – | – | – | – | – | – | – | – | – | inhibition [27]: 22%; inhibition [28]: 26%; Ratio IC50 [29]: > 7
O=S(=O)(Nc1ccc(O)c2ncccc12)c1ccc(F)cc1 | – | – | 5.06 | 4.96 | 5.34 | 5.44 | 5.34 | 4.29 | 4.74 | 4.38 | < 4.30 | Active | 79.5 | 14.4 | 6.11 | 0.032 | 74.6 | 19.8 | 5.49 | 0.017 | viability at 10 µM (A549 [17]): 73.1%; Activity (A549 [18]): 20.2%; Activity (A549 [19]): 6.57%; Activity (A549 [20]): 0.11%; inhibition (A549 [25]): Active
CN(CCCCC(=O)Nc1ccc(O)c2ncccc12)c1ccccc1 | 57.5 | 22.2 | 5.12 | < 5.00 | – | – | – | – | – | – | – | – | – | – | – | – | – | – | – | – | inhibition [27]: 15%; inhibition [28]: 35%; Ratio IC50 [29]: > 7
